Reference: ChEMBL document CHEMBL4354813, “Design, Synthesis, and Pharmacological Evaluation of Potent Positive Allosteric Modulators of the Glucagon-like Peptide-1 Receptor (GLP-1R)” (J Med Chem, 2020)
Active and inactive are the calls of the source. The calls are words filed in the database; no cut-off is given here.

Tests used:
[1] = biological target: Vasoactive intestinal polypeptide receptor 2 (Homo sapiens) (UniProt P41587); assay: Activity at human VIPR expressed in PSC-HEK293 cells incubated for 30 mins by HTRF cAMP assay
Chain of Vasoactive intestinal polypeptide receptor 2 (Homo sapiens) (P41587 whole entry, looked up): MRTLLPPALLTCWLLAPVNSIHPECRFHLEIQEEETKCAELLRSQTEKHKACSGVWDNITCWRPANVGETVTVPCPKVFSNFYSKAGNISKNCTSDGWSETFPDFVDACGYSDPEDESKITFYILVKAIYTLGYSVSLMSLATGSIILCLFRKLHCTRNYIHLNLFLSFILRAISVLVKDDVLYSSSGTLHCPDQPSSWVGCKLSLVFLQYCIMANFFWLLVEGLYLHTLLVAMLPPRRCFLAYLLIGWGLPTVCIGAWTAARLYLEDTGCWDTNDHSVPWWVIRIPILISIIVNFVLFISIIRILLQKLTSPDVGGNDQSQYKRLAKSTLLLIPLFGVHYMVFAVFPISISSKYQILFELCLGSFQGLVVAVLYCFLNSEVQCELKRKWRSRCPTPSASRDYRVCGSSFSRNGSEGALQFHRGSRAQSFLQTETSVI

[2] = biological target: T1, Glucagon-like peptide 1 receptor (Homo sapiens, UniProt P43220); assay: Positive allosteric modulator activity at GLP-1R in human 1.1B4 cells in presence of EC20 level of GLP1(9-36)NH2 incubated for 30 mins by HTRF cAMP assay relative to control; assay type: functional, cell-based
T1 sequence (P43220 whole entry): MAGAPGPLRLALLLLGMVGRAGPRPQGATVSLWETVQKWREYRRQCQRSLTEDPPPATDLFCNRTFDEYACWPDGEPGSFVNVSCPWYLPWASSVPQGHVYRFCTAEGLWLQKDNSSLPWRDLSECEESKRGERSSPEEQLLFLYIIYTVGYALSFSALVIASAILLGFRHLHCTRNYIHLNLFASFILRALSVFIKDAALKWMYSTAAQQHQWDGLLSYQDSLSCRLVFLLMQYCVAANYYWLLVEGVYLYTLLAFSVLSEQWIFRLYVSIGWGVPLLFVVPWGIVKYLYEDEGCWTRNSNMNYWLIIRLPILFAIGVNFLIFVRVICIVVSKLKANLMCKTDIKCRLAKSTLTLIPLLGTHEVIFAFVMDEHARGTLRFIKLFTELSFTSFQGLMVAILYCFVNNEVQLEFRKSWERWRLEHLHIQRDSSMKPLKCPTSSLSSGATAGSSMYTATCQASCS
How it was run: (§1)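 Human pancreatic β-cell line 1.1B4, 20,000 cells/well cultured overnight, washed twice; compound concentration-response with fixed 10 nM GLP1(9-36)NH2, 30 min. cAMP by HTRF 665/620 ratio, normalised to buffer (1x HBSS, 0.1% BSA, 1 mM IBMX; 0%) and GLP-1(7-36)NH2 (100%); 4-parameter logistic fit.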

[3] = biological target: T2, Glucagon-like peptide 1 receptor (Mus musculus) (UniProt O35659); assay: Inhibition of 15 mM glucose-mediated increase in intracellular Ca2+ level in mouse MIN6-c4 cells at 0.12 to 30 uM by FLIPR assay relative to control; assay type: functional, cell-based
T2 sequence (whole entry): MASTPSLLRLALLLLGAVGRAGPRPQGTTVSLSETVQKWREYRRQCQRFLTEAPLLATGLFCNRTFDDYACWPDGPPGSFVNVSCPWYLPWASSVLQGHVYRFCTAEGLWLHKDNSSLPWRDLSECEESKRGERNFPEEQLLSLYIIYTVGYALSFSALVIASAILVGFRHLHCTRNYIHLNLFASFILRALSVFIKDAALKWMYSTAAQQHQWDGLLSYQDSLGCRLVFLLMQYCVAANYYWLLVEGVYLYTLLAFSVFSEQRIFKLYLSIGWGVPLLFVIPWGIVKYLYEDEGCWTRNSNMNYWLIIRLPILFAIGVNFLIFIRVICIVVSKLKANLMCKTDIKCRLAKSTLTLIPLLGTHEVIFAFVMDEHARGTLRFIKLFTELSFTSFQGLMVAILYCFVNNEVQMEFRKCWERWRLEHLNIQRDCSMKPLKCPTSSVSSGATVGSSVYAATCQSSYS

[4] = biological target: T1, Glucagon-like peptide 1 receptor; assay: Positive allosteric modulator activity at human GLP-1R expressed in PSC-HEK293 cells assessed as potentiation of cAMP accumulation incubated for 30 mins by HTRF cAMP assay
[5] = biological target: T1, Glucagon-like peptide 1 receptor; assay: Positive allosteric modulator activity at human GLP-1R expressed in PSC-HEK293 cells in presence of EC20 level of GLP1(9-36)NH2 incubated for 30 mins by HTRF cAMP assay; assay type: functional, cell-based
How it was run: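 Thaw-and-use PSC-HEK293 cells stably expressing human GLP-1R, 2000 cells/well in HBSS/20 mM HEPES/0.1% BSA with 2 mM IBMX. Enhancer format: compound dose-response plus fixed EC20 GLP1(9-36)NH2. Shift format: GLP1(9-36)NH2 dose-response plus 10 or 3 μM compound. 30 min at room temperature. EC50 from a 4-parameter logistic fit.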

[6] = biological target: T2, Glucagon-like peptide 1 receptor (Mus musculus); assay: Positive allosteric modulator activity at GLP-1R in mouse MIN6-c4 cells assessed as effect on glucose-mediated increase in intracellular Ca2+ level by FLIPR assay relative to control; assay type: functional, cell-based
[7] = biological target: Glucagon receptor (Homo sapiens) (UniProt P47871); assay: Activity at human GCGR expressed in PSC-HEK293 cells incubated for 30 mins by HTRF cAMP assay; assay type: functional, cell-based
Chain of Glucagon receptor (Homo sapiens) (P47871 whole entry): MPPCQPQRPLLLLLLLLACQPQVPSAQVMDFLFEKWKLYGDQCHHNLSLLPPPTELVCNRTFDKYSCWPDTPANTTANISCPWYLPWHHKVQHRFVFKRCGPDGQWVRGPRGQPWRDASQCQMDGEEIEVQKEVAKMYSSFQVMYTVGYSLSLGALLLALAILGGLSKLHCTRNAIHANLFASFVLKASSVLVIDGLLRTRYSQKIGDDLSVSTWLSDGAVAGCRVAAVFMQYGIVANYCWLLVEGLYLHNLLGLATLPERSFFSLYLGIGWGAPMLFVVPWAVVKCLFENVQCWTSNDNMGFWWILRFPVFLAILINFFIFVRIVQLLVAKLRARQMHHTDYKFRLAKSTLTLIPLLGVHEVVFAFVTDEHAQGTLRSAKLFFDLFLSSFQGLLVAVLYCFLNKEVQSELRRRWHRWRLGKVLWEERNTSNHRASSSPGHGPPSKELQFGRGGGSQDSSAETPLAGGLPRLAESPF

[8] = biological target: T1, Glucagon-like peptide 1 receptor; assay: Positive allosteric modulator activity at human GLP-1R expressed in PSC-HEK293 cells assessed as potentiation of GLP1(9-36)NH2-induced cAMP accumulation by measuring shift in EC50 of endogenous GLP1(9-36)NH2 at 10 uM incubated for 30 mins by HTRF cAMP assay relative to control; assay type: functional, cell-based
How it was run: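 Thawed frozen PSC-HEK293 cells stably expressing human GLP-1R, 2000 cells/well in HBSS/20 mM HEPES/0.1% BSA with 2 mM IBMX. Shift format: GLP1(9-36)NH2 dose-response with compound fixed at 10 or 3 µM; 30 min room temperature; cAMP by HTRF (665/620 nm ratio) after 1 h with lysis reagents; 4-parameter logistic fit; EC50 shift factor derived.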

[9] = biological target: T3, Gastric inhibitory polypeptide receptor (Homo sapiens) (UniProt P48546); assay: Activity at human GIPR expressed in PSC-HEK293 cells incubated for 30 mins by HTRF cAMP assay; assay type: functional, cell-based
T3 sequence (whole entry): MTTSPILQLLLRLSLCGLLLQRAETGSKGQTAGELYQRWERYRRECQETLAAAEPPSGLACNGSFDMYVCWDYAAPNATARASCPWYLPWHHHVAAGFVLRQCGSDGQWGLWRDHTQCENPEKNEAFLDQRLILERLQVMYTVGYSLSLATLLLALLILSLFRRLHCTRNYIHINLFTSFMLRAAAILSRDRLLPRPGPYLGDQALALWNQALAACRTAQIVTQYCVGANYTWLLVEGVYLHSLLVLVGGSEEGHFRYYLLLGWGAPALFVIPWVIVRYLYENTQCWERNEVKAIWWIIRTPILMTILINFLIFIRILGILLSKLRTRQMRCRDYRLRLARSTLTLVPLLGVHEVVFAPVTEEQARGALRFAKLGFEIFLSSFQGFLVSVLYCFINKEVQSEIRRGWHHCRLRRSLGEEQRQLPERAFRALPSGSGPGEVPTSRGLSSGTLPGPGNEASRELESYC

[10] = biological target: T1, Glucagon-like peptide 1 receptor; assay: Positive allosteric modulator activity at human GLP-1R expressed in PSC-HEK293 cells assessed as potentiation of oxyntomodulin-induced cAMP accumulation incubated for 30 mins by HTRF cAMP assay relative to control; assay type: functional, cell-based
How it was run: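 Counterscreen in HEK293 cells with recombinant receptor, 2000 cells/well, 2 mM IBMX, 30 min at room temperature. Compound tested with 10 nM oxyntomodulin (GLP-1R cells) or with GLP-1(9-36)NH2 in glucagon-receptor-overexpressing cells. cAMP read by HTRF at 665/620 nm.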

[11] = test system: HEK293; assay: Effect on cAMP accumulation in parental HEK293 cells incubated for 30 mins by HTRF cAMP assay; assay type: functional, cell-based; details: Homo sapiens
[12] = biological target: Glucagon receptor (Homo sapiens) (UniProt P47871); assay: Positive allosteric modulator activity at human GCGR expressed in PSC-HEK293 cells assessed as potentiation of GLP-1(9-36)NH2-induced cAMP accumulation incubated for 30 mins by HTRF cAMP assay relative to control; assay type: functional, cell-based
[13] = biological target: T1, Glucagon-like peptide 1 receptor; assay: Activity at human GLP-1R expressed in PSC-HEK293 cells incubated for 30 mins by HTRF cAMP assay; assay type: functional, cell-based
[14] = biological target: T1, Glucagon-like peptide 1 receptor; assay: Positive allosteric modulator activity at GLP-1R in human 1.1B4 cells in presence of EC20 level of GLP1(9-36)NH2 incubated for 30 mins by HTRF cAMP assay; assay type: functional, cell-based; details: read-out: EC50
How it was run: as §1

| Activity [1] | Emax [2] | inhibition [3] | Activity [4] | EC50 [5] | fold change (FC) [6] | Activity [7] | Ratio EC50 [8] | Activity [9] | Activity [10] | Activity [12] | Activity [13] | EC50 [14] | SMILES | Activity [11] |
| --- | --- | --- | --- | --- | --- | --- | --- | --- | --- | --- | --- | --- | --- | --- |
| inactive | 102% | inactive | inactive | 0.005 µM | 1.2 | inactive | 8190 | inactive | inactive | inactive | inactive | 0.13 µM | CC(C)(C)OC(=O)n1c2c(c3ccccc31)C[C@H]1C(=O)N3C[C@@H](CC(=O)O)C[C@H]3[C@@H]2N1C(=O)CC1CCC(F)(F)CC1 | inactive |
| inactive | 100% | Active | inactive | 0.0015 µM | 0.9 | inactive | 3140 | inactive | inactive | inactive | inactive | 0.04 µM | CC(O)CCN1C[C@H]2c3c(c4ccccc4n3C(=O)OC(C)(C)C)C[C@@H](C1=O)N2C(=O)CC1CCC(F)(F)CC1 (stereo partly drawn) | inactive |
